# An excerpt weighted towards active compounds, which were near 2% of everything screened.
# UPR CHOP act: activators of apoptotic CHOP UPR arm, primary screen, cell-based, CHO-CHOP luciferase reporter, luminescence, uHTS. activation, % at 10 µM. 330,000 tested, 0.34% active. UPR activation; percent of tunicamycin response over DMSO baseline;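 active = at 10 µM dose, activation of 40% or more, normalized to positive control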;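 also: 100% = tunicamycin at 10 µg/mL and 0% = DMSO alone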
#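 Assay system: CHO-CHOP cells, stable luciferase reporter of PERK-eIF2a-CHOP signalling / Buffer or medium: F12 plus 10% serum / Compound dosing: one dose, 10 µM in 0.5% DMSO / Times: 6 h compound treatment, 37 °C / Technique: luciferase luminescence / Read-out: % reporter activation, DMSO baseline versus tunicamycin full activation / Benchmarks: tunicamycin and DMSO controls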
# MC4R ag barr: MC4R agonists recruiting beta-arrestin, primary screen, cell-based, luminescence, agonist arm of biased-ligand search. activation, % at 8.9 µM. Melanocortin receptor 4 (Homo sapiens), P32245. 360,000 tested, 0.98% active. U2OS MC4R beta-arrestin complementation; percent of melanotan II response, DMSO zero;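 active = activation above a per-plate cutoff, the mean activation of sample wells on that plate plus 3 SD, cut at about 8% in these data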
# Bfl-1 A1 inh: caspase 3/7 activation in MEF A1-2A-BIM cells, primary screen, A1 inhibitor project, cell-based, luminescence, HTS | Caspase-Glo 3/7 luminescence, 3 h; percent of clofoctol response, vehicle zero | caspase activation, % (no concentration beside the values) | 330,000 tested, 0.066% active | AID 2462, 2010;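 active = over half of replicate activation scores above 10%, or exactly half above 10 with the replicate mean above 10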
# MC4R antagonist: MC4R antagonists of cAMP signaling, primary screen, cell-based, TR-FRET, antagonist arm of biased-ligand search; MC4R-expressing cells, MTII-stimulated cAMP, LANCE TR-FRET; 360,000 tested, 0.48% active; inhibition, % at 6.5 µM;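 active = inhibition above its plate's cutoff, the mean of tested wells on that plate plus 3 SD, cut at about 29% in these data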;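 also: 0% = Melanotan II alone and 100% = Melanotan II plus saturating MCL0020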
#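 Assay system: U2OS cells stably expressing human melanocortin 4 receptor (MC4R) / Dosing: 6.5 µM / Timing: compound 30 min, challenge 1 h, detection 1 h / Measured by: Eu-cAMP/anti-cAMP TR-FRET, emission 671 nm / Replicates: singlicate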
# UPR XBP1 act: activators of adaptive XBP1 UPR arm, primary screen, cell-based, CHO-XBP1 luciferase reporter, luminescence, uHTS; 330,000 tested, 0.33% active; activation, % at 20 µM; IRE1-XBP1 UPR activation; percent of tunicamycin response, DMSO as zero;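 active = versus positive control, 20 µM dose yields 30% or more activation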;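 also: 100% = tunicamycin at 10 µg/mL and 0% = DMSO only wells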
#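 Signal: luciferase luminescence; Assay system: CHO-XBP1 luciferase reporter cells; Amount: one thousand reporter cells per well; Dosing: 20 µM single concentration, DMSO 1%; Benchmarks: high control tunicamycin 10 µg/mL final, low control DMSO vehicle only; Schedule: 6 h compound exposure at 37 °C, 5% CO2; Evaluation: percent activation relative to tunicamycin reference.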
# MC4R barr ag: MC4R beta-arrestin agonists, retest, confirmation, cell-based, luminescence, U2OS. shares compounds with MC4R ag barr. U2OS MC4R beta-arrestin recruitment; scaled DMSO 0%, Melanotan II 100%. activation, % at 8.9 µM. 2,400 tested, 31% active. AID 602192, 2012;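 active = mean activation across replicates above the hit cutoff set in the earlier primary screen, cut at about 8% in these data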
# MOR-DOR barr ag: agonists of MOR-DOR heterodimerization, counter-screen for MC4R biased agonist project, cell-based, luminescence; shares compounds with MC4R ag barr; U2OS PathHunter beta-arrestin, beta-gal luminescence; percent of deltorphin B response, DMSO zero; activation, % at 9.2 µM; 2,400 tested, 5.8% active;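 active = mean activation across replicates exceeds the hit threshold derived in the earlier primary screen, cut at about 18% in these data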;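 also: 100% = deltorphin B at 0.9 µM final and 0% = DMSO alone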
# Target sequence (P35372 whole entry, looked up): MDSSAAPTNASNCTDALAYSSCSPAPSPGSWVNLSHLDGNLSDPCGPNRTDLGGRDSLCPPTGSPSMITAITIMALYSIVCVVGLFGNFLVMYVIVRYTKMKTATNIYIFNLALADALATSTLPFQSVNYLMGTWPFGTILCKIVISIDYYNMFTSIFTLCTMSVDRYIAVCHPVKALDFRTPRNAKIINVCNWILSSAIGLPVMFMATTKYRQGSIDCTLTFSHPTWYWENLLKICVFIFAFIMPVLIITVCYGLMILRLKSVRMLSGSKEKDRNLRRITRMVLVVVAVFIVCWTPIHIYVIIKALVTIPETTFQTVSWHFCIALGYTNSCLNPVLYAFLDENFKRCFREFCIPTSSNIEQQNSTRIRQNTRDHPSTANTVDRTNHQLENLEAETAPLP
# Target sequence (P41143 whole entry, looked up): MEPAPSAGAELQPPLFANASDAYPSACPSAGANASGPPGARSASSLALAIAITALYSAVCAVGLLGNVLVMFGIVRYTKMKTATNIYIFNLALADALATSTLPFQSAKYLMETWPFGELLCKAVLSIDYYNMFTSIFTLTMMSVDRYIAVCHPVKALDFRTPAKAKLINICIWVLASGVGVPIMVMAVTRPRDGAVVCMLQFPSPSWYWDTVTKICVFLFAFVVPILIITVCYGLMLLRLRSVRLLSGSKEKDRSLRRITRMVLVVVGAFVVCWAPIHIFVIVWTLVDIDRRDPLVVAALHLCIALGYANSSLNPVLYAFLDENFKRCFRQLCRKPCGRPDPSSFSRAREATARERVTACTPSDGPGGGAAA
# An asterisk follows results filed as active; / = no result shown.
SMILES,UPR CHOP act,MC4R ag barr,Bfl-1 A1 inh,MC4R antagonist,UPR XBP1 act,MC4R barr ag,MOR-DOR barr ag
Cc1nnc(NC(=O)c2oc3ccccc3c2C)s1,13,-2,-2,-6,-5,/,/
COC(=O)c1sccc1N/N=C/c1cccc(OC)c1O,-3,14*,-9,2,-7,0,6
Cc1nc(N2CCN(S(=O)(=O)c3cccs3)CC2)c2c(-c3ccccc3)c(C)sc2n1,/,1,/,9,/,/,/
O=C(CSc1nnc(-c2cccs2)o1)N1CCOCC1,/,18*,/,3,/,-1,1
O=C(OCC(=O)N(CCc1ccccc1)Cc1ccccc1)c1ccc(F)c(S(=O)(=O)N2CCOCC2)c1,/,1,/,22,/,/,/
Nc1nonc1-n1nnc(C(=O)N/N=C/c2ccc(OCc3ccccc3)cc2)c1COc1ccc(F)cc1,1,0,0,9,17,/,/
Cc1cc(C)cc(NC(=O)Cc2ccc(-n3cccc3)cc2)c1,0,9.7*,0,9,-1,2,4
COc1cc(C(=O)OCC(=O)NCCC2=CCCCC2)cc(OC)c1OC,1,-4,/,-3,0,/,/
COC(=O)c1c(C)[nH]c(C(=O)COC(=O)CCc2ccc(OC)c(OC)c2)c1C,/,3,/,-2,/,/,/
Cc1ccc(NC(=O)c2ccc(-c3nn(C)c(=O)c4ccccc34)cc2)cc1,-1,22*,0,10,0,-1,2
Cc1ccc(CN2CC(=O)N3[C@H]4c5ccccc5OC[C@@H]4[C@H](c4ccccc4)[C@]3(C)C2=O)cc1,0,1,1,4,0,/,/
CCc1ccc(C(O)c2ncc(-c3cccc(C(F)(F)F)c3)[nH]2)cc1 (centres undefined),/,13*,/,8,/,10*,9
COCCn1c(SCC(=O)Nc2ccccc2OC)nc2ccccc2c1=O,0,-1,1,-21,2,/,/
CCOc1ccc(-c2noc(-c3csc([C@@H]4O[C@H](CO)[C@H](O)[C@H](O)[C@H]4O)n3)n2)cc1,/,-1,/,5,/,/,/
Cc1csc2nc(O)c(C(=O)NCCC3=CCCCC3)c(=O)n12,-2,14*,0,-4,-2,-1,3
Cc1cc(NC(=O)CSc2nc(CCC3CCCC3)nc3ccccc23)no1,-2,5,-1,12,-1,/,/
COc1cccc(/C=C2/SC(=S)N(CCCC(=O)Nc3ccc(O)cc3)C2=O)c1,38,9.9*,0,-4,0,20*,5
CCc1ccc(N=C2NC(=O)/C(=C/c3cc(OC)c(O)c(OC)c3)S2)cc1,1,14*,0,2,13,13*,7
CN(C(=O)c1cccc(NC(=O)Cc2ccc(NC(=O)C3CCN(C(=O)C4CCCC4)CC3)cc2)c1)C1CCCC1,/,1,/,13,/,/,/
O=c1c2ccccc2nc(SCc2nc3ccccc3s2)n1Cc1ccco1,-1,11*,0,21,-1,-2,5
Cn1cc(/C=C2\SC(=O)N(c3ccccc3)C2=O)c2ccccc21,7,15*,2,-3,3,-1,2
Oc1cc(OCc2ccccc2)ccc1-c1[nH]ncc1-c1ccccc1,0,13*,1,4,-2,5,16
Cc1ccc(-c2nnc(-c3ccc4ccccc4c3)o2)cc1,/,10*,/,3,/,-4,1
